We go through 24 compounds from ChEMBL document CHEMBL5055628, “Anticancer properties of indole derivatives as IsoCombretastatin A-4 analogues” (Eur J Med Chem, 2021).

This test deals with HCT-116. Kind of test: Cytotoxicity against human HCT-116 cells assessed as inhibition of cell growth measured after 72 hrs by CellTiter-Glo reagent based luminescence assay. The format is functional. The conditions noted are these: HCT-116, 72 h. A digest of the protocol: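 Cells (HCT-116 in McCoy's 5A; U87-MG in DMEM 4.5 g/L glucose; all with 10% serum, 1% glutamine, 37 °C, 5% CO2) seeded at 3 × 10³/well, treated after 24 h with 10 final concentrations by serial dilution; vehicle controls. After 72 h, CellTiter-Glo luminescence; IC50 from four- or five-parameter logistic fit, triplicate, mean of three experiments.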
On the technique in general: Cellular ATP, detected with luciferase, serves as a proxy for viable cell number.
As a reminder, the IC50 is the concentration at which inhibition is half-maximal. With `C=C(c1ccc2c(c1)cc1n2CCOC1)c1cc(C)nc2ccccc12`, the IC50 was found to be 109 nM.

As for `Cc1nc(N(C)c2ccc3c(c2)cc2n3CCOC2)c2ccccc2n1`, the IC50 was found to be 10.4 nM.

On to `COCc1cc2cc(N(C)c3cc(OC)c(OC)c(OC)c3)ccc2n1C`, for which the IC50 worked out at 47.5 nM.

As for `Cc1cc(N(C)c2ccc3c(c2)cc2ccccn23)c2ccccc2n1`, the IC50 came out at 78.4 nM.

In the case of `COc1cc2nc(Cl)nc(N(C)c3ccc4c(c3)cc3n4CCOC3)c2cc1OC`, the IC50 worked out at 361 nM.

As to `COc1cc(N(C)c2ccc3c(c2)cc2n3CC=CC2)cc(OC)c1OC`, the IC50 is 959 nM.

With `C=C(c1cc(OC)c(OC)c(OC)c1)c1ccc2c(c1)cc1ccccn12`, the IC50 was found to be 213 nM.

With `C=C(c1ccc2c(c1)cc(CO)n2CC)c1cc(C)nc2ccccc12`, the IC50 was determined as 1.47 nM.

With `C=C(c1cc(OC)c(OC)c(OC)c1)c1ccc2c(c1)cc(CO)n2C`, the 50% inhibitory concentration (IC50) is 2.12 nM.

For the compound `C=C(c1cc(OC)c(OC)c(OC)c1)c1ccc2c(c1)cc1n2CCOC1`, the concentration for half-maximal inhibition (IC50) was 23.5 nM.

As to `C=C(c1cc(OC)c(OC)c(OC)c1)c1ccc2c(c1)cc1n2CC=CC1`, the half-maximal inhibitory concentration (IC50) is 970 nM.

Regarding `CCn1c(CO)cc2cc(N(C)c3cc(OC)c(OC)c(OC)c3)ccc21`, the IC50 stood at 987 nM.

With `Cc1cc(N(C)c2ccc3c(c2)cc2n3CCOC2)c2ccccc2n1`, the IC50 was determined as 3.22 nM.

On to `CN(c1ccc2c(c1)cc1n2CCOC1)c1cc(C#N)nc2ccccc12`, for which the IC50 came out at 2.8 nM.

For the compound `COc1cc(N(C)c2ccc3c(c2)cc2n3CCOC2)cc(OC)c1OC`, the half-maximal inhibitory concentration (IC50) was 29.2 nM.

Consider `COCOCc1cc2cc(N(C)c3cc(C)nc4ccccc34)ccc2n1C`, for which the IC50 was 44.3 nM.

`Cc1cc(N(C)c2ccc3c(c2)cc2n3CC=CC2)c2ccccc2n1`: the IC50 came to 5.2 nM.

For `CCn1c(CO)cc2cc(N(C)c3cc(C)nc4ccccc34)ccc21`, the IC50 worked out at 21.6 nM.

In the case of `Cc1nc(N(C)c2ccc3c(c2)cc2ccccn23)c2ccccc2n1`, the IC50 is 6.87 nM.

For the compound `COCc1cc2cc(N(C)c3cc(C)nc4ccccc34)ccc2n1C`, the IC50 came to 10.2 nM.

Turning to `C=C(c1ccc2c(c1)cc(CO)n2C)c1cc(C)nc2ccccc12`, the half-maximal inhibitory concentration (IC50) was 1.25 nM.

As for `C=C(c1cc(OC)c(OC)c(OC)c1)c1ccc2c(c1)cc(COC)n2C`, the IC50 was determined as 72.4 nM.

For the compound `Cc1cc(N(C)c2ccc3c(c2)cc(CO)n3C)c2ccccc2n1`, the IC50 was found to be 16.4 nM.

Turning to `C=C(c1ccc2c(c1)cc1n2CC=CC1)c1cc(C)nc2ccccc12`, the IC50 amounted to 25.7 nM.
